From ChEMBL document CHEMBL1629603, “Voriconazole increases while itraconazole decreases plasma meloxicam concentrations” (Antimicrob Agents Chemother, 2009)
Active and inactive are the calls of the source. The calls are words filed in the database; no cut-off is given here.

Assays:
Homo sapiens [1] = assay: Toxicity in human assessed as photophobia at 400 mg, po every 12 hrs for 1 day and 200, po mg every 12 hrs for one additional day; format: organism-based; details: in vivo
Homo sapiens [2] = assay: Inhibition of TxB2 production in human blood at 15 mg, po after 8 hrs by enzyme immunoassay pretreated with voriconazole at 400 mg, po every 12 hrs for 1 day and 200, po mg every 12 hrs for one additional day; format: functional
In short: (§1)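 Design: 12 healthy males, Latin-square three-phase crossover, 4-week washout; 15 mg oral meloxicam given fasted 1 h after the last voriconazole dose. Blood taken before and at 5, 8, 12, 24, 48 h into glass tubes without anticoagulant, clotted 1 h at 37°C. Serum TxB2 measured by enzyme immunoassay. Reported as percent decrease versus each subject's own baseline.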

Homo sapiens [3] = assay: Inhibition of TxB2 production in human blood at 15 mg, po after 12 hrs by enzyme immunoassay pretreated with voriconazole at 400 mg, po every 12 hrs for 1 day and 200, po mg every 12 hrs for one additional day; format: functional; in short: as §1
Plasma [4] = assay: Fraction unbound in human at 15 mg, po pretreated with voriconazole at 400 mg, po every 12 hrs for 1 day and 200, po mg every 12 hrs for one additional day; format: ADME, organism-based; details: in vivo
In short: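 Healthy volunteers, open-label randomized crossover; 15 mg oral meloxicam given fasted 1 h after the last voriconazole dose. Plasma drawn 5 h post-dose; 1 ml ultrafiltered (YM30 filter, 1,200 x g, 25°C, 30 min). Unbound meloxicam measured by LC-MS/MS (positive ion, piroxicam internal standard; standards 0.5–50 ng/ml), all samples in one run.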

Homo sapiens [5] = assay: Toxicity in human assessed as altered color vision changes at 400 mg, po every 12 hrs for 1 day and 200, po mg every 12 hrs for one additional day; format: organism-based; details: in vivo
Homo sapiens [6] = assay: Inhibition of TxB2 production in human blood at 15 mg, po after 24 hrs by enzyme immunoassay pretreated with voriconazole at 400 mg, po every 12 hrs for 1 day and 200, po mg every 12 hrs for one additional day; format: functional; in short: as §1
Homo sapiens [7] = assay: Inhibition of TxB2 production in human blood at 15 mg, po after 48 hrs by enzyme immunoassay pretreated with voriconazole at 400 mg, po every 12 hrs for 1 day and 200, po mg every 12 hrs for one additional day; format: functional; in short: as §1
Homo sapiens [8] = assay: Inhibition of TxB2 production in human blood at 15 mg, po after 5 hrs by enzyme immunoassay pretreated with voriconazole at 400 mg, po every 12 hrs for 1 day and 200, po mg every 12 hrs for one additional day; format: functional; in short: as §1
Homo sapiens [9] = assay: Inhibition of TxB2 production in human blood at 15 mg, po after 8 hrs by enzyme immunoassay; format: functional
In short: (§2)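 Ex vivo COX-1 index in healthy volunteers. Blood drawn without anticoagulant before and 5, 8, 12, 24, 48 h after the single oral dose, then clotted 1 h at 37°C. Serum TxB2 measured by enzyme immunoassay. Percent decrease calculated against each subject's own predose baseline, within a crossover with control or azole-pretreated phases.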

Homo sapiens [10] = assay: Inhibition of TxB2 production in human blood at 15 mg, po measured up to 48 hrs by enzyme immunoassay pretreated with itraconazole at 200 mg, po qd for 4 days; format: functional, organism-based; in short: as §2
Plasma [11] = assay: Fraction unbound in human plasma at 15 mg, po; format: ADME, organism-based; details: in vivo
In short: (§3)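 Plasma drawn 5 h after the single oral dose in each crossover phase (control, voriconazole 400 mg q12h day 1 then 200 mg q12h day 2, or itraconazole 200 mg daily for 4 days, last azole dose 1 h before). Ultrafiltered through a YM30 membrane at 1,200 x g, 25°C, 30 min. Free drug by LC-MS/MS; bound fraction derived from free versus total.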

Homo sapiens [12] = assay: Inhibition of TxB2 production in human blood at 15 mg, po after 24 hrs by enzyme immunoassay; format: functional; in short: as §2
Homo sapiens [13] = assay: Inhibition of TxB2 production in human blood at 15 mg, po after 12 hrs by enzyme immunoassay; format: functional; in short: as §2
[14] = AUC (0 to 72 hrs) in human at 15 mg, po; format: ADME, organism-based; parameters: dose 15 mg, time < 72 hr, route oral; details: plasma
In short: (§4)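 Healthy male volunteers (n=12), randomized three-phase Latin-square crossover with 4-week washout; single oral dose after overnight fast, lunch at 4 h. Venous plasma sampled predose and 1–72 h, stored –70°C; total drug by LC-MS/MS (piroxicam internal standard). Cmax and Tmax read directly from concentration data; AUC0-72 by linear (rising) / log (descending) trapezoidal rule.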

[15] = Cmax in human at 15 mg, po; format: ADME, organism-based; parameters: dose 15 mg, route oral; details: in vivo; in short: as §4
Homo sapiens [16] = assay: Inhibition of TxB2 production in human blood at 15 mg, po after 48 hrs by enzyme immunoassay; format: functional; in short: as §2
[17] = Protein binding in human plasma at 15 mg, po after 5 hrs; format: ADME, organism-based; details: read-out: PPB (converted); in short: as §3
[18] = Tmax in human at 15 mg, po; format: ADME, organism-based; details: in vivo; in short: as §4
Homo sapiens [19] = assay: Inhibition of TxB2 production in human blood at 15 mg, po after 5 hrs by enzyme immunoassay; format: functional; in short: as §2
Homo sapiens [20] = assay: Inhibition of TxB2 production in human blood at 15 mg, po after 48 hrs by enzyme immunoassay pretreated with itraconazole at 200 mg, po qd for 4 days; format: functional; in short: as §2
[21] = Protein binding in human at 15 mg, po pretreated with voriconazole at 400 mg, po every 12 hrs for 1 day and 200, po mg every 12 hrs for one additional day measured after 5 hrs last post dose; format: ADME, organism-based; details: plasma, read-out: PPB (converted); in short: as §3
[22] = Protein binding in human at 15 mg, po pretreated with itraconazole at 200 mg, po qd for 4 days measured after 5 hrs last post dose; format: ADME, organism-based; details: plasma, read-out: PPB (converted); in short: as §3
Plasma [23] = assay: Fraction unbound in human at 15 mg, po pretreated with itraconazole at 200 mg, po qd for 4 days; format: ADME, organism-based; details: in vivo, 96 h; in short: as §3

With `C[C@@H](c1ncncc1F)[C@](O)(Cn1cncn1)c1ccc(F)cc1F` [VORICONAZOLE] the Activity (Homo sapiens [1]) was “Toxic”, the “inhibition (INH)” value (Homo sapiens [2]) was 46% and the “inhibition (INH)” value (Homo sapiens [3]) was 49%. The Fu (Plasma [4]) was 0.17%, the Activity (Homo sapiens [5]) was “Toxic” and the “inhibition (INH)” value (Homo sapiens [6]) was 31%. For the same compound, the “inhibition (INH)” value (Homo sapiens [7]) was 14% and the “inhibition (INH)” value (Homo sapiens [8]) was 37%.

In the case of `Cc1cnc(NC(=O)C2=C(O)c3ccccc3S(=O)(=O)N2C)s1` [MELOXICAM], the “inhibition (INH)” value (Homo sapiens [9]) is reported as 37%, the inhibition (Homo sapiens [10]) is reported as “inactive” and the Fu (Plasma [11]) is reported as 0.18%. The “inhibition (INH)” value (Homo sapiens [12]) was 28%, the “inhibition (INH)” value (Homo sapiens [13]) was 56% and the AUC(0-t) at 72 h [14] was 32400 ng·h/mL. For the same compound, the Cmax [15] was 1250 ng/mL, the “inhibition (INH)” value (Homo sapiens [16]) was 25% and the fraction unbound at 5 h [17] was 0.0017. For the same compound, the Tmax [18] was 4 h, the “inhibition (INH)” value (Homo sapiens [19]) was 30% and the “inhibition (INH)” value (Homo sapiens [20]) was 29%. It also gave a fraction unbound at 5 h [21] of 0.0017 and a fraction unbound at 5 h [22] of 0.0018.

With `CCC(C)n1ncn(-c2ccc(N3CCN(c4ccc(OCC5COC(Cn6cncn6)(c6ccc(Cl)cc6Cl)O5)cc4)CC3)cc2)c1=O` (stereo not drawn) [ITRACONAZOLE] the Fu (Plasma [23]) was 0.18%.
